These results are taken from ChEMBL document CHEMBL2384912, “Design, synthesis, and inhibitory activity of potent, photoswitchable mast cell activation inhibitors” (J Med Chem, 2013).

The subject of assay [1] is LAD2. Put plainly: Inhibition of human LAD2 mast cell activation assessed as compound 48/80-induced degranulation at 100 uM incubated for 30 mins prior to compound 48/80 challenge by histamine release assay. Format: functional, cell-based. In a few lines:
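Supernatant histamine was derivatized: NaOH, then 0.25% o-phthalaldehyde in MeOH for 4 min at room temperature, then HCl. Fluorescence was read at ex 360/em 450 nm; n = 3.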

Assay [2] deals with LAD2. Put plainly: Inhibition of human LAD2 mast cell activation assessed as compound 48/80-induced degranulation at 1000 uM incubated for 30 mins prior to compound 48/80 challenge by beta-hexosaminidase release assay. Format: functional, cell-based. In a few lines:
(§1)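 Supernatant was incubated with 2 mg/mL p-nitrophenyl-N-acetyl-D-glucosaminide in citrate buffer pH 4.5 for 1 h at 37 °C and stopped with 0.4 M glycine. A405 was read; % release = supernatant/(supernatant + lysate) × 100.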

The test system of assay [3] is LAD2. Put plainly: Inhibition of human LAD2 mast cell activation assessed as 1.0 uM compound 48/80-induced degranulation incubated for 30 mins prior to compound 48/80 challenge by beta-hexosaminidase release assay. It is filed as functional, cell-based. In a few lines:
as §1

Assay [4] concerns LAD2. Put plainly: Inhibition of human LAD2 mast cell activation assessed as 0.1 uM compound 48/80-induced degranulation incubated for 30 mins prior to compound 48/80 challenge by beta-hexosaminidase release assay. It is filed as functional, cell-based. In a few lines: as §1
The test system of assay [5] is LAD2. Put plainly: Inhibition of human LAD2 mast cell activation assessed as compound 48/80-induced degranulation incubated for 30 mins prior to compound 48/80 challenge by beta-hexosaminidase release assay. It is filed as functional, cell-based. In a few lines: as §1
Assay [6] deals with LAD2. Put plainly: Inhibition of human LAD2 mast cell activation assessed as compound 48/80-induced degranulation at 200 to 400 uM incubated for 30 mins prior to compound 48/80 challenge by beta-hexosaminidase release assay in presence of UV light. It is filed as functional, cell-based.
Assay [7] has as its system LAD2. Put plainly: Inhibition of human LAD2 mast cell activation assessed as compound 48/80-induced degranulation at 200 to 400 uM incubated for 30 mins prior to compound 48/80 challenge by beta-hexosaminidase release assay. Format: functional, cell-based. The gist of the method:
as §1

Assay [8] concerns LAD2. Put plainly: Inhibition of human LAD2 mast cell activation assessed as compound 48/80-induced degranulation at 10 to 20 uM incubated for 30 mins prior to compound 48/80 challenge by beta-hexosaminidase release assay in presence of UV light. Format: functional, cell-based.
The subject of assay [9] is LAD2. Put plainly: Inhibition of human LAD2 mast cell activation assessed as compound 48/80-induced degranulation at 10 to 20 uM incubated for 30 mins prior to compound 48/80 challenge by beta-hexosaminidase release assay. Format: functional, cell-based. In a few lines: as §1
The nature of assay [10]: Ratio of DSCG IC50 to compound IC50 for human LAD2 mast cell. Format: functional.
Assay [11] relates to LAD2. Put plainly: Inhibition of human LAD2 mast cell activation assessed as compound 48/80-induced degranulation at 10 uM incubated for 30 mins prior to compound 48/80 challenge by beta-hexosaminidase release assay. It is filed as functional, cell-based. The gist of the method: as §1

Activity calls are given as the source filed them. The rule behind the calls is not given here. Some results are limits rather than exact numbers.

For `O=C(O)c1cc(=O)c2c(OCC(O)COc3cccc4oc(C(=O)O)cc(=O)c34)cccc2o1` [CROMOLYN SODIUM], the result in assay [1] was inactive. In addition, the inhibition entry in assay [2] and in [4] was “Active” in each case. Also, in assay [3], the inhibition entry is “inactive”. Besides, the IC50 – broadly, the concentration that inhibits the measured activity by half – in assay [5] was > 1000 µM.

As to `O=C(O)c1cc(=O)c2cc(/N=N/c3ccc4oc(C(=O)O)cc(=O)c4c3)ccc2o1` (mixture of isomers), the inhibition result in assay [6] and in [7] was “Active” each time.

As to `O=C(O)c1cc(=O)c2c(OCc3ccc(/N=N/c4ccc(COc5cccc6oc(C(=O)O)cc(=O)c56)cc4)cc3)cccc2o1`, the inhibition result in assay [8] and in assay [9] was “Active” in each case.

On to `O=C(O)c1cc(=O)c2c(OCc3cccc(/N=N/c4cccc(COc5cccc6oc(C(=O)O)cc(=O)c56)c4)c3)cccc2o1` (mixture of isomers), for which the inhibition entry in [8] and in [9] was “Active” in each case.

With `O=C(O)c1cc(=O)c2cc(/N=N/c3ccc4oc(C(=O)O)cc(=O)c4c3)ccc2o1`, the inhibition result in [6] and in assay [7] was “Active” each time.

Regarding `O=C([O-])c1cc(=O)c2c(OCc3ccc(/N=N/c4ccc(COc5cccc6oc(C(=O)[O-])cc(=O)c56)cc4)cc3)cccc2o1.[Na+].[Na+]`, the “Ratio IC50” value in assay [10] came out at 100. The IC50 in assay [5] came out at 28 µM.

On to `O=C([O-])c1cc(=O)c2c(OCc3cccc(/N=N/c4cccc(COc5cccc6oc(C(=O)[O-])cc(=O)c56)c4)c3)cccc2o1.[Na+].[Na+]`, for which the “Ratio IC50” value in assay [10] came out at 100. The IC50 in [5] came out at 10 µM.

`O=C(O)c1cc(=O)c2c(OCc3cccc(/N=N/c4cccc(COc5cccc6oc(C(=O)O)cc(=O)c56)c4)c3)cccc2o1`: the inhibition entry in [8], in assay [9], in assay [1] and in [11] was “Active” each time.

Consider `O=C(O)c1cc(=O)c2c(OCc3ccc(/N=N/c4ccc(COc5cccc6oc(C(=O)O)cc(=O)c56)cc4)cc3)cccc2o1` (mixture of isomers), for which the inhibition entry in [8] and in assay [9] was “Active” throughout.
